Experimental data as given in paper PMC4864154 (Journal of molecular biology, 2014).
Like-named read-outs stand apart in the source and are kept apart here.

Key:
[1] = target: recombinant GluN1/2A receptors (Rattus norvegicus, UniProt P35439+Q00959); assay type: cell-based
GluN1-N616G/2A = GluN1-N616G/2A (Rattus norvegicus, UniProt P35439+Q00959, N616G); assay type: cell-based
[2] = target: GluN1 S617 Gly-substituted GluN1/2A (Rattus norvegicus, UniProt P35439+Q00959, S617G); assay type: cell-based
GluN1-I619G/2A = GluN1-I619G/2A (Rattus norvegicus, UniProt P35439+Q00959, I619G); assay type: cell-based
How it was run: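 Xenopus oocytes were injected with cRNA for rat GluN1-1a I619G (site-directed mutant, sequence-verified) at 1 ng and WT GluN2A at 10 ng per oocyte. Two-electrode voltage clamp at -60 mV in buffer of 115 mM NaCl, 2 mM KCl, 5 mM HEPES and 1.8 mM BaCl2, pH 7.6. Percent steady-state block of agonist-evoked current by 100 nM test compound or 0.5 mM Mg2+. Mean + SEM from 4–8 oocytes; ANOVA against WT.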

[3] = target: GluN1 E621 Gly-substituted GluN1/2A (Rattus norvegicus, UniProt P35439+Q00959, E621G); assay type: cell-based; conditions: 100 nM ArgTX-636, -60 mV
How it was run: (§1)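 Rat GluN1-1a and GluN2A cDNAs carrying Gly substitutions made by site-directed mutagenesis and sequence-verified. Xenopus oocytes were each injected with cRNA (1 ng GluN1, 10 ng GluN2A). Two-electrode voltage clamp at -60 mV in buffer of 115 mM NaCl, 2 mM KCl, 5 mM HEPES and 1.8 mM BaCl2, pH 7.6. Percent block of agonist-evoked steady-state current by 100 nM test compound. Mean + SEM from 4–8 oocytes; ANOVA against WT.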

[4] = target: GluN2A N614 Gly-substituted GluN1/2A (Rattus norvegicus, UniProt P35439+Q00959, N614G); assay type: cell-based; conditions: 100 nM ArgTX-636, -60 mV
How it was run: as §1

[5] = target: GluN2A N615 Gly-substituted GluN1/2A (Rattus norvegicus, UniProt P35439+Q00959, N615G); assay type: cell-based; conditions: 100 nM ArgTX-636, -60 mV
How it was run: as §1

[6] = target: GluN2A S616 Gly-substituted GluN1/2A (Rattus norvegicus, UniProt P35439+Q00959, S616G); assay type: cell-based; conditions: 100 nM ArgTX-636, -60 mV
How it was run: as §1

[7] = target: GluN2A V617 Gly-substituted GluN1/2A (Rattus norvegicus, UniProt P35439+Q00959, V617G); assay type: cell-based; conditions: 100 nM ArgTX-636, -60 mV
How it was run: as §1

[8] = tested on: GluN1/2A and GluN1/2B over GluN1/2C and GluN1/2D NMDAR subtypes; conditions: ref [44]; [48]; cited from earlier work
WT GluN1/2A = WT GluN1/2A (Rattus norvegicus, UniProt P35439+Q00959); experiment: Two-electrode voltage-clamp, steady-state block in Xenopus oocytes, WT receptor; assay type: cell-based
Sequence of WT GluN1/2A (Q00959 23-1464, other chains not shown): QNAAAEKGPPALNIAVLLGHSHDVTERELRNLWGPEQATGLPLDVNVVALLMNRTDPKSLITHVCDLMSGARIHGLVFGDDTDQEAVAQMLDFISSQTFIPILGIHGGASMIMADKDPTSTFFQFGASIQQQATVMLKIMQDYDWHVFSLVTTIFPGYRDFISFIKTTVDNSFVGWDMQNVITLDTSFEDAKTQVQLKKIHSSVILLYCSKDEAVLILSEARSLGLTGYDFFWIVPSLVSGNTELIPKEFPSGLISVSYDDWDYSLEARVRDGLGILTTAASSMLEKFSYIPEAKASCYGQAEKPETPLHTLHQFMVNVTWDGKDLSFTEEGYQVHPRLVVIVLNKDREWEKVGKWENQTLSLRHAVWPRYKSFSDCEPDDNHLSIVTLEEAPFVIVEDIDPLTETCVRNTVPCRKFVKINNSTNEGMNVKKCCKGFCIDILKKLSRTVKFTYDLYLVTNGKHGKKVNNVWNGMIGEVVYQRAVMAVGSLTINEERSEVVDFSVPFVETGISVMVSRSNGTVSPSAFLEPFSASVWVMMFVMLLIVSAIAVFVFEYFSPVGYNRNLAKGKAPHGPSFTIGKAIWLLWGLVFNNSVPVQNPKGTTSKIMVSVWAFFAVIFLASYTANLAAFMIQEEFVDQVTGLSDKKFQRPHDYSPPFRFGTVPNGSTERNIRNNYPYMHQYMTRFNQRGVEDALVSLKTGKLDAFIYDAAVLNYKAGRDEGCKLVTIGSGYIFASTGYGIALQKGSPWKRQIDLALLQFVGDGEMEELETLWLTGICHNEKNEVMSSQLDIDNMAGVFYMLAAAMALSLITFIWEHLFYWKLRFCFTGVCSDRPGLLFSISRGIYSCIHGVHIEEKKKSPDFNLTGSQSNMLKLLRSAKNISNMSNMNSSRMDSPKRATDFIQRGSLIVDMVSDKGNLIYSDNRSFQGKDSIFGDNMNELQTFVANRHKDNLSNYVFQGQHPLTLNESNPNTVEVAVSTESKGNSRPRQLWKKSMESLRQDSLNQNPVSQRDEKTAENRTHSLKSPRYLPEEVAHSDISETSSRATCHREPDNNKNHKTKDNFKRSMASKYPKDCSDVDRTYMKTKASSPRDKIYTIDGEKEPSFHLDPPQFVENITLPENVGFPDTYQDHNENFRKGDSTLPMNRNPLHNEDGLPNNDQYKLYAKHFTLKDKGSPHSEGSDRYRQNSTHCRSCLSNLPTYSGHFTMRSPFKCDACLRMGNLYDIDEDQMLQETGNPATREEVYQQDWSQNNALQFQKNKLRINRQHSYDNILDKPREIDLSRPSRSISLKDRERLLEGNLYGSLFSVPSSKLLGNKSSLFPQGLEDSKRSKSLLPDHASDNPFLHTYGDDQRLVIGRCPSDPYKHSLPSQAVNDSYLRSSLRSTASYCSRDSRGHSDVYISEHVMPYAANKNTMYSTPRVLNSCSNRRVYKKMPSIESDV

[9] = holding potential -80 mV, Glu 100 μM, Gly 50 μM, HEK293

Sequence of GluN1-N616G/2A (Q00959 23-1464, other chains not shown): as above
Sequence of recombinant GluN1/2A receptors (Q00959 23-1464, other chains not shown): as above

With `NC(=O)C[C@H](NC(=O)Cc1ccc(O)cc1O)C(=O)NCCCCCNCCCNCCCNC(=O)[C@@H](N)CCCN=C(N)N` [ArgTX-636, argiotoxin-636] the “decrease in dissociation rate over -60 to -100 mV” value ([1]; 500 nM ArgTX-636, -60 to -100 mV range) was “less than 2 fold”, the “increase in rate of onset of block per 20-mV negative depolarization” value ([1]; 500 nM ArgTX-636, membrane potential below -60 mV) was “approximately 5 fold” and the “steady-state block of the current” value ([1]; 500 nM ArgTX-636 for 6 s, 100 μM Glu, -80 mV) was 96 ± 1%. The “fold higher association rate constant compared to memantine” value ([1]; ArgTX-636 Kon vs literature memantine Kon) was “approximately 10 fold”, the “association rate constant (Kon) with the open channel” value [1, 9] was 4.4 ± 0.3 × 10^6 M^-1 s^-1 and the “dissociation rate constant (Koff) with the open channel” value [1, 9] was 0.36 ± 0.09 s⁻¹. For the same compound, the “mechanism of block (trapping)” value ([1]; recovery after wash in absence of agonist, 500 nM ArgTX-636, -80 mV) was “trapping blocker”, the percent steady-state block (GluN1-N616G/2A; 100 nM ArgTX-636, -60 mV, GluN1 N616G) was 78% and the percent steady-state block ([2]; 100 nM ArgTX-636, -60 mV, GluN1 S617G) was “less than 15%”. For the same compound, the percent steady-state block (GluN1-I619G/2A; 100 nM ArgTX-636, -60 mV, GluN1 I619G) was “less than 15%”, the percent steady-state block [3] was “less than 15%” and the percent steady-state block [4] was about 100%. The percent steady-state block [5] was about 100%, the percent steady-state block [6] was about 100% and the percent steady-state block [7] was about 100%. The “selectivity for GluN1/2A and GluN1/2B over GluN1/2C and GluN1/2D” value [8] was “more than 20 fold”.

For `C[C@]12N[C@H](Cc3ccccc31)c1ccccc12` [MK-801, dizocilpine], the percent steady-state block (WT GluN1/2A) was 75%, the percent steady-state block (GluN1-N616G/2A) was “less than 40%” and the percent steady-state block [2] was “less than 40%”.

For `[Mg+2]` [Mg^2+], the percent steady-state block (WT GluN1/2A; 0.5 mM Mg^2+, WT) was 88%, the percent steady-state block (GluN1-N616G/2A; 0.5 mM Mg^2+, GluN1-N616G/2A) was 28% and the percent steady-state block (GluN1-I619G/2A; 0.5 mM Mg^2+, GluN1-I619G/2A) was 53%.
